ChEMBL document CHEMBL5696442, “Discovery of type II inhibitors of TGFβ-activated kinase 1 (TAK1) and mitogen-activated protein kinase kinase kinase kinase 2 (MAP4K2)” (J Med Chem, 2015)

Tests used:
[1] = target: T1, Mitogen-activated protein kinase kinase kinase kinase 4 (Homo sapiens, UniProt O95819); experiment: Inhibition of ZC1/HGK Lys1 labeling site in human A-375 cells at 5 uM by KiNativ Profiling analysis relative to control; assay type: cell-based
[2] = Half life in Swiss albino mouse at 1 mg/kg, iv measured upto 24 hrs by LC/MS/MS analysis; assay type: ADME, organism-based; settings: in vivo
Summary of the method: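 Male Swiss albino mice. […] Blood was taken into K2EDTA from three mice per time point, from 0 to 24 h. Plasma was precipitated with acetonitrile and analysed by LC/MS/MS (LLOQ 1.138 ng/mL).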

[3] = target: T2, Mitogen-activated protein kinase kinase kinase 2 (Homo sapiens) (UniProt Q9Y2U5); experiment: Inhibition of MAP3K2 Lys1 labeling site harbouring VYLCYDVDTGRELAVKQVQFDPDSPETSKEVNALECEIQLLK in human A-375 cells at 5 uM by KiNativ Profiling analysis relative to control; assay type: cell-based
T2 sequence (whole entry): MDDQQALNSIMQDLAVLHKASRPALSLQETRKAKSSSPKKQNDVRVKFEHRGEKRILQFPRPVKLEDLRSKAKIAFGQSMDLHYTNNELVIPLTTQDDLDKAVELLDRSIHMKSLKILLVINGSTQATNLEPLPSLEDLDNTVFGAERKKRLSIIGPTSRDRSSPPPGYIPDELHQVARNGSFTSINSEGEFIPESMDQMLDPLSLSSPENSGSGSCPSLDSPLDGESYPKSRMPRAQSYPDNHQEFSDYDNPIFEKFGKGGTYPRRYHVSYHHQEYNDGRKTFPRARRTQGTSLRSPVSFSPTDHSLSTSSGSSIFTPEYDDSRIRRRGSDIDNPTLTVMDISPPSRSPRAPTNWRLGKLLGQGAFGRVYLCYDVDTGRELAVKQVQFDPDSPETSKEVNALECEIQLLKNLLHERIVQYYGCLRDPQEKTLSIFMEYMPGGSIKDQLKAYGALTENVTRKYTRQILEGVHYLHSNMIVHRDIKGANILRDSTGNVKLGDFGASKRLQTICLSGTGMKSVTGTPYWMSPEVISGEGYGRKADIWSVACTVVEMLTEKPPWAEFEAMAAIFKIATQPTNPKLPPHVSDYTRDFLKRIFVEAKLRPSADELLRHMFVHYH

[4] = target: Aurora kinase B (Homo sapiens) (UniProt Q96GD4); experiment: Inhibition of AurB ATP Loop labeling site in human A-375 cells at 0.5 uM by KiNativ Profiling analysis relative to control; assay type: cell-based
Sequence of Aurora kinase B (Homo sapiens) (Q96GD4 whole entry): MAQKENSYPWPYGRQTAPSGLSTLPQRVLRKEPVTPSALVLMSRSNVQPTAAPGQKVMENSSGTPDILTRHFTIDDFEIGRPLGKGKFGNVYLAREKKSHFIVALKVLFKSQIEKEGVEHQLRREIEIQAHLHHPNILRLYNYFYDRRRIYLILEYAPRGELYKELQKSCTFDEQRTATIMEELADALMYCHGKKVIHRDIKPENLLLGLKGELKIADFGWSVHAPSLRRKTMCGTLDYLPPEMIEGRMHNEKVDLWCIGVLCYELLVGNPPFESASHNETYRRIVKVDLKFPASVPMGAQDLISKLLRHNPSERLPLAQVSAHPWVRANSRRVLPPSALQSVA
Summary of the method: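 Live A375 melanoma cells were treated with compound at 5 or 0.5 μM, then lysed. The lysates were labeled with a lysine-reactive ATP or ADP-biotin probe. Kinase protection from probe labeling was measured by KiNativ.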

[5] = target: T3, Serine/threonine-protein kinase Nek9 (Homo sapiens) (UniProt Q8TD19); experiment: Inhibition of NEK9 ACT labeling site in human A-375 cells at 0.5 uM by KiNativ Profiling analysis relative to control; assay type: cell-based
T3 sequence (whole entry): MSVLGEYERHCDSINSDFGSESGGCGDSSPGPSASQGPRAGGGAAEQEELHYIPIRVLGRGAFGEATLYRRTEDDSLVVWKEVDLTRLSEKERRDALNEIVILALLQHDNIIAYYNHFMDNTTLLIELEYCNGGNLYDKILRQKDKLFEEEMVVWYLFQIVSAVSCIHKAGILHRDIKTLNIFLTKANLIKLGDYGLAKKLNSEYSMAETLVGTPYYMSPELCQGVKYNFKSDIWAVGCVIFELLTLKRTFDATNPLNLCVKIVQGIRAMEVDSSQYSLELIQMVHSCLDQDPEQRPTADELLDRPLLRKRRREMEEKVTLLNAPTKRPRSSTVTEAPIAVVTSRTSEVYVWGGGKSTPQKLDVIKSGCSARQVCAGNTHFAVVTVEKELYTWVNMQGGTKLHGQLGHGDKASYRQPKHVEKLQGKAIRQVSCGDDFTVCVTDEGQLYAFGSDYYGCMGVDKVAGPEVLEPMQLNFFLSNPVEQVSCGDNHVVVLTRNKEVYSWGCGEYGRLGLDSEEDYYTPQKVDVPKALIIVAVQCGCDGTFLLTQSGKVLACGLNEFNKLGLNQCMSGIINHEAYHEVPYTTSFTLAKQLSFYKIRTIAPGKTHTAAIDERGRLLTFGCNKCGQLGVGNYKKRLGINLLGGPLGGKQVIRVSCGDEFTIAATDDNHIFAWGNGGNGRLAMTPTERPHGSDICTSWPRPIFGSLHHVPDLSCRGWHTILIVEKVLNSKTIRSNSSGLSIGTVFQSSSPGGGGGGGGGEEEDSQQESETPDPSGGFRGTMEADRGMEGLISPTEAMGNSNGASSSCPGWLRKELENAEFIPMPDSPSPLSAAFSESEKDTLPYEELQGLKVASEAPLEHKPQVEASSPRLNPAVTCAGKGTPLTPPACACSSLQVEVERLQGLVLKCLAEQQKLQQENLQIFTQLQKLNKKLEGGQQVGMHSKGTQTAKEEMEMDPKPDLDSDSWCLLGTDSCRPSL

[6] = target: T4, NUAK family SNF1-like kinase 2 (Homo sapiens) (UniProt Q9H093); experiment: Inhibition of NuaK2 Lys1 labeling site in human A-375 cells at 0.5 uM by KiNativ Profiling analysis relative to control; assay type: cell-based
T4 sequence (whole entry): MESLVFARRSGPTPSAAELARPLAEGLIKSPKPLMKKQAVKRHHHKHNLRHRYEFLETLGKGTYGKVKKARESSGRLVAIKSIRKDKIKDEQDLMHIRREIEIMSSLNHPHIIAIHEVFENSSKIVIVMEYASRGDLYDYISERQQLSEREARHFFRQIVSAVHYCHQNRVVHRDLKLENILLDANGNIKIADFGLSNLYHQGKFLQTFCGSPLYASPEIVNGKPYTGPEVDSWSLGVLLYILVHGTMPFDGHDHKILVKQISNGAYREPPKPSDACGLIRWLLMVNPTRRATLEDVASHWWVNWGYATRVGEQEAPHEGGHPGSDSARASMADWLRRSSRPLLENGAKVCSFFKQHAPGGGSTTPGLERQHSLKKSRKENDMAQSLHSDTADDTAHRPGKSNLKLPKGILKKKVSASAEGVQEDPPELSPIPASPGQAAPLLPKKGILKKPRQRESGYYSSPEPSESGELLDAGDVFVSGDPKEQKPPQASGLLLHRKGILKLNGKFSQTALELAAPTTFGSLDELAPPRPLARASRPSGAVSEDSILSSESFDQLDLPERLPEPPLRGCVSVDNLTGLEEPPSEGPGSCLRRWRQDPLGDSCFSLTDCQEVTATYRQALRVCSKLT

[7] = target: Cyclin-dependent kinase 11B (Homo sapiens) (UniProt P21127); experiment: Inhibition of PITSLRE Lys2 labeling site in human A-375 cells at 0.5 uM by KiNativ Profiling analysis relative to control; assay type: cell-based
Sequence of Cyclin-dependent kinase 11B (Homo sapiens) (P21127 whole entry): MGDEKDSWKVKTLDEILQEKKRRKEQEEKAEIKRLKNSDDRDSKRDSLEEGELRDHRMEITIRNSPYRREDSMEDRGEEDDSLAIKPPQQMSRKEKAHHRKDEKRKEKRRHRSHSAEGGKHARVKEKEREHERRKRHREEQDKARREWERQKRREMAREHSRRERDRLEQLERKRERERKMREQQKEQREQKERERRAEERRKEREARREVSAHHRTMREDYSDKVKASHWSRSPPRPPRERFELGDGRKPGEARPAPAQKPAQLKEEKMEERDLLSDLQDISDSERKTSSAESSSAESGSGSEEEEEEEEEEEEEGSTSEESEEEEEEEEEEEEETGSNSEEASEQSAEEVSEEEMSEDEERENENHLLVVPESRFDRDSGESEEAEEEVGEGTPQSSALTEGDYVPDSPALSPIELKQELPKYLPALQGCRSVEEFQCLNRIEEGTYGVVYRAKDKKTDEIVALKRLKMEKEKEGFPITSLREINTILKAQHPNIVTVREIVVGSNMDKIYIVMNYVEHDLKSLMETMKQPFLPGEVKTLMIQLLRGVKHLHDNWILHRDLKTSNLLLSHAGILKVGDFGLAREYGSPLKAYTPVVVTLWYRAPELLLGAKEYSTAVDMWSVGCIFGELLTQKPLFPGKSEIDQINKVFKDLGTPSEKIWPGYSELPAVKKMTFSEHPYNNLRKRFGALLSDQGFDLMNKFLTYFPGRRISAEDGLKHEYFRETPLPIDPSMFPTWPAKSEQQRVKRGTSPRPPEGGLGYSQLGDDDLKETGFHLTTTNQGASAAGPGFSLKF

[8] = target: Serine/threonine-protein kinase 38 (Homo sapiens) (UniProt Q15208); experiment: Inhibition of NDR1 Lys2 labeling site in human A-375 cells at 0.05 uM by KiNativ Profiling analysis relative to control; assay type: cell-based
Sequence of Serine/threonine-protein kinase 38 (Homo sapiens) (Q15208 2-465 limits assumed): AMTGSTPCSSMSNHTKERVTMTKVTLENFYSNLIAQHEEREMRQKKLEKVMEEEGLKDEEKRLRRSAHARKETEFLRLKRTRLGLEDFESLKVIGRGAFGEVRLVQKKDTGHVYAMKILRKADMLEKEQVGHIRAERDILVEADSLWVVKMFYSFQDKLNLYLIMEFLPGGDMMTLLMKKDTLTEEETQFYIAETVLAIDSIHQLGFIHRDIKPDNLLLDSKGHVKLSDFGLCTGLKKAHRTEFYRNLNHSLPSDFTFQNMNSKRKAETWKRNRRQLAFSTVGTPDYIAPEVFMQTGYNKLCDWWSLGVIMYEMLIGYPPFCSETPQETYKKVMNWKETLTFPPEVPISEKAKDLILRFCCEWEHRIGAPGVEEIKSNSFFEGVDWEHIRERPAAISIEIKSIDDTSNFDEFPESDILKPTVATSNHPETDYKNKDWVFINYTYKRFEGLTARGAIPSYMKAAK

[9] = target: T1, Mitogen-activated protein kinase kinase kinase kinase 4; experiment: Inhibition of ZC1 Lys2 labeling site in human Huh-7 cell lysate at 1 uM by KiNativ Profiling analysis relative to control; assay type: subcellular

T1 sequence (O95819 2-1239 limits assumed): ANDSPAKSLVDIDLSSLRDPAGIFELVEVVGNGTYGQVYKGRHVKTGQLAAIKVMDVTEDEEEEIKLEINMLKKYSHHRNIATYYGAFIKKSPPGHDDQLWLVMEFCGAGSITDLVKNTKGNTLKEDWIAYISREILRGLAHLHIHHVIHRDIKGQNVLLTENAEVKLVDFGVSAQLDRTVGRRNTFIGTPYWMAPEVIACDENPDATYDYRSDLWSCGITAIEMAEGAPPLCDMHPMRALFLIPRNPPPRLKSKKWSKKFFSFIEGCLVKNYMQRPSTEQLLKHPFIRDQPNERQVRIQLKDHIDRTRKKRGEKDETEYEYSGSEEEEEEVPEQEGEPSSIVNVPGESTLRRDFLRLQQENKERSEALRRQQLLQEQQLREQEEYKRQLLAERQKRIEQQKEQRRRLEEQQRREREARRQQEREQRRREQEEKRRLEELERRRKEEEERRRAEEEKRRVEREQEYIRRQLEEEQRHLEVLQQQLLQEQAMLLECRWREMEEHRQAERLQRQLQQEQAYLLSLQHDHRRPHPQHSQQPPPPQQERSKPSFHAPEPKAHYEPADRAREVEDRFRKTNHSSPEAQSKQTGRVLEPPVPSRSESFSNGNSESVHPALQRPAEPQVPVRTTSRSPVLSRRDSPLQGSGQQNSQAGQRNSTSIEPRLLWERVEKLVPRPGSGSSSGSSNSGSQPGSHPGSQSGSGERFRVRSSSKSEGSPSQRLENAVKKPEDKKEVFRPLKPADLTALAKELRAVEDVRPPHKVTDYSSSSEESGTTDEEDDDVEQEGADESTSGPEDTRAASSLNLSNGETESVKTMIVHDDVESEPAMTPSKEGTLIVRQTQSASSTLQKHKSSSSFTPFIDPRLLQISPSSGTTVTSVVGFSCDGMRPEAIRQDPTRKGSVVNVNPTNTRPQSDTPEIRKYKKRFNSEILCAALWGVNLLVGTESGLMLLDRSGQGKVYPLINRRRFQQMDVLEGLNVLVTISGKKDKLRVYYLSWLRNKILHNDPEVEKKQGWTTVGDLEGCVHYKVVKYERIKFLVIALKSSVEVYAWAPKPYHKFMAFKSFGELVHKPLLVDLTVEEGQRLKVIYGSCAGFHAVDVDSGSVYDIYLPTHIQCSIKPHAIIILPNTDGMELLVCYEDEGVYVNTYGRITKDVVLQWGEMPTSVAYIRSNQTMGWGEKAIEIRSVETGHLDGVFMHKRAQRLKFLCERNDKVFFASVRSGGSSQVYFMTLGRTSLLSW

Compound | inhibition [1] [%] | t1/2 [2] [h] | inhibition [3] [%] | inhibition [4] [%] | inhibition [5] [%] | inhibition [6] [%] | inhibition [7] [%] | inhibition [8] [%] | inhibition [9] [%]
CCN1CCN(Cc2ccc(NC(=O)c3ccc(C)c(Oc4ccnc5[nH]ccc45)c3)cc2C(F)(F)F)CC1 | 86.4 | 2.03 | 42.3 | 31.2 | -2.4 | 9.4 | -2.7 | 30 | 
CNc1cc(Oc2cc(C(=O)Nc3cc(-n4cnc(C)c4)cc(C(F)(F)F)c3)ccc2C)ncn1 |  |  |  |  |  |  |  |  | 24.1
CNc1cc(Oc2cc(C(=O)Nc3cc(N4CCN(C)CC4)cc(C(F)(F)F)c3)ccc2C)ncn1 |  |  |  |  |  |  |  |  | 2.7
CCN1CCN(Cc2ccc(NC(=O)c3ccc(C)c(/C=C/c4cnc5[nH]ccc5c4OC)c3)cc2C(F)(F)F)CC1 | > 88 | 4.66 | 55.5 | 30.2 | -3.8 | 6.4 | -0.4 | 19.2 | 
